Test results from PubChem BioAssay AID602266 (Broad Institute, 2012).
Inconclusive results are not listed. Active and inactive are the calls of the source.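 The calls were made as follows: active = compounds whose fitted half-maximal inhibition dose is at most double their top valid tested dose; inconclusive = flat curve with 30 to 70% inhibition, or poor fit; inactive = the rest.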

Tested on: not listed separately
Assay: reduction of heat-induced Hsp90aa mRNA, dose response, orthogonal assay for HSF1 inhibitor project, NIH-3T3 cells, RT-qPCR, cherry-pick (AID 602266)
Conditions: NIH-3T3 HGL cells, heat shock, Hsp90aa mRNA qPCR; at 26 µM (top of the series)
How it was run: (§1)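 Assay system: HGL cells, NIH-3T3 mouse fibroblasts with HSE-driven GFP/luciferase construct. Timing: overnight plating, 90-min compound pretreatment, 90-min heat shock, 1-h recovery. Signal: Two-step multiplex TaqMan RT-qPCR.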

Q: With `CC(=O)[C@@]1(O)C(C)CC2C3C=C(C)C4=Cc5c(cnn5-c5ccccc5)C[C@]4(C)C3C(O)C[C@@]21C` (stereo not given in full) as the compound, how does the activity change, negative = inhibition read?
A: 97.3% (inactive)

Q: With `CC1CCCN(c2ncnc3c2cnn3-c2ccc(Cl)cc2)C1` (stereo not given) as the compound, how does the activity change, negative = inhibition read?
A: 28.9% (inactive)

Q: Which activity change, negative = inhibition does the source give for `CC(C)(C)c1ccc(/C=N/Nc2cccc(C(=O)O)c2)cc1` here?
A: 12.9% (inactive)

Q: For `CC(=O)OCC(=O)[C@@]12OC(C)(C)O[C@@H]1CC1C3C[C@H](F)C4=CC(=O)C=CC4(C)[C@@]3(F)C(O)CC12C` (stereo not given in full), which activity change, negative = inhibition is on record?
A: -1.11% (inactive)

Q: With `C(=N\Nc1nc2ccccc2s1)/c1ccccn1` as the compound, how does the activity change, negative = inhibition read?
A: 82.6% (inactive)

Q: For `C[C@@H]1C[C@H]2[C@@H]3CCC4=CC(=O)C=C[C@]4(C)[C@@]3(F)[C@@H](O)C[C@]2(C)[C@@]1(O)C(=O)CO`, which activity change, negative = inhibition is on record?
A: 6.93% (inactive)

Q: For `CCS(=O)(=O)N1Cc2ccccc2CC1C(=O)Nc1nc2ccccc2s1` (stereo not given), which activity change, negative = inhibition is on record?
A: 33.2% (inactive)

Q: For `N#CCCCC#Cc1ccc2c(c1)COc1c3ccccc3nn1-2`, which activity change, negative = inhibition is on record?
A: 65.7% (inactive)

Q: With `CCC(=O)O[C@]1(C(=O)CCl)[C@@H](C)C[C@H]2[C@@H]3CCC4=CC(=O)C=C[C@]4(C)[C@@]3(F)[C@@H](O)C[C@@]21C` as the compound, how does the activity change, negative = inhibition read?
A: 30.2% (inactive)

Q: With `CC12CCC(=O)C=C1CCC1C2C(O)CC2(C)C1CCC2(O)C(=O)CO` (stereo not given) as the compound, how does the activity change, negative = inhibition read?
A: 4.01% (inactive)

Q: With `Cc1ccc(/C=N/Nc2ccc(C(=O)O)cc2)s1` as the compound, how does the activity change, negative = inhibition read?
A: 32.5% (inactive)

Q: For `C[C@]12C=CC(=O)C=C1CC[C@@H]1[C@@H]2[C@@H](O)C[C@@]2(C)[C@H]1CC[C@]2(O)C(=O)CO`, which activity change, negative = inhibition is on record?
A: 4.41% (inactive)

Q: With `O=C(Nc1ccc(F)cc1F)c1cc2nc3c(c(C(F)(F)F)n2n1)CCCC3` as the compound, how does the activity change, negative = inhibition read?
A: 2.56% (inactive)

Q: For `CN(C(=O)OC(C)(C)C)c1ccc(-c2nc3ccccc3s2)cc1`, which activity change, negative = inhibition is on record?
A: 46.6% (inactive)

Q: For `O=c1c2ccccc2sc2ccc(C#CC3(O)CCCCC3)cc12`, which activity change, negative = inhibition is on record?
A: 49.4% (inactive)

Q: With `COC(=O)c1ccccc1NC(=O)c1ccc(-c2ccc(Br)cc2)o1` as the compound, how does the activity change, negative = inhibition read?
A: 4.07% (inactive)

Q: With `Cc1c(-c2nc(-c3ccc(C(C)(C)C)cc3)no2)n(C)oc1=O` as the compound, how does the activity change, negative = inhibition read?
A: 18.8% (inactive)

Q: For `CCOc1ccc(OCc2cccc(C(=O)N/N=C/c3cccnc3)c2)cc1`, which activity change, negative = inhibition is on record?
A: 37.3% (inactive)

Q: With `Cc1nc(SCC(=O)Nc2nc3ccccc3s2)c(C#N)c(C)c1C` as the compound, how does the activity change, negative = inhibition read?
A: 7.25% (inactive)

Q: Which activity change, negative = inhibition does the source give for `CC1CCN(c2ccc(-c3cccc(NC(=O)C(F)(F)F)c3)nn2)CC1` here?
A: 37.6% (inactive)

Q: Which activity change, negative = inhibition does the source give for `O=C(CN1C(=O)c2ccccc2S1(=O)=O)c1ccc2c(c1)OCCCO2` here?
A: 13.4% (inactive)

Q: For `O=[N+]([O-])c1nn(-c2ccc3c(c2)OCCO3)n(O)c1=Nc1ccccc1`, which activity change, negative = inhibition is on record?
A: 29% (inactive)

Q: With `CC(C)Sc1nc(SCC(=O)NCc2ccco2)c2c3c(sc2n1)COC(C)(C)C3` as the compound, how does the activity change, negative = inhibition read?
A: 52.6% (inactive)

Q: For `Cc1cccc(-n2ncc3c(N(C)C4CCCCC4)ncnc32)c1`, which activity change, negative = inhibition is on record?
A: 27% (inactive)

Tested on: NIH-3T3 HGL cells, heat shock, Hsp90aa mRNA qPCR
Assay: as above
Conditions: not given
How it was run: as §1

Q: With `CC1=C(C(=O)OCc2ccc3c(c2)OCO3)C(c2ccc(F)cc2)NC(=O)N1` (stereo not given) as the compound, how does the AC50 read?
A: 1.39 µM
